Measurements: ChEMBL document CHEMBL1121898, “Potential antiestrogens. Synthesis and evaluation of mammary tumor inhibiting activity of 1,2-dialkyl-1,2-bis(3'-hydroxyphenyl)ethanes” (1981)

Legend:
Assay type in all cases: functional, Homo sapiens
MCF7 [1] = assay: Inhibition of estrogen receptor positive MCF-7 cell proliferation as percent treated/control cell number after 10 days at 10e-6 M
Method in brief: (§1)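 MCF-7 cells were grown in McCoy's 5a medium with fetal bovine serum stripped by DCC (0.5 h, 45 °C). Compounds were dissolved in ethanol (final ≤0.5%) and diluted in complete medium. Cells were seeded at 5×10^4 cells/plate. On day 10, three replicate plates per group were counted by Coulter counter, three counts per plate. Percent T/C = test/control. In a retest, compounds were given at 10^-7 M with 17β-estradiol at 10^-7 or 10^-8 M.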

MCF7 [2] = assay: Inhibition of estrogen receptor positive MCF-7 cell proliferation as percent treated/control cell number after 10 days at 10e-7 M; method in brief: as §1
MCF7 [3] = assay: Inhibition of estrogen receptor positive MCF-7 cell proliferation as percent treated/control cell number after 10 days at 10e-8 M; method in brief: as §1
MCF7 [4] = assay: Inhibition of estrogen receptor positive MCF-7 cell proliferation as cell number after 10 days at 10e-8 M; method in brief: as §1
MCF7 [5] = assay: Inhibition of estrogen receptor positive MCF-7 cell proliferation as cell number after 10 days at 10e-6 M; method in brief: as §1
MCF7 [6] = assay: Inhibition of estrogen receptor positive MCF-7 cell proliferation as cell number after 10 days at 10e-7 M; method in brief: as §1

## CC/C(=C(\c1ccccc1)c1ccc(OCCN(C)C)cc1)c1ccccc1 [TAMOXIFEN]
MCF7 [1]
  T/C: 75%
MCF7 [2]
  T/C: 79%
MCF7 [3]
  T/C: 87%
MCF7 [4]
  Cell number: 38000
MCF7 [5]
  Cell number: 32900
MCF7 [6]
  Cell number: 34600
